This is an account of results in ChEMBL document CHEMBL1141391 (J Med Chem, 2007).

One assay has as its system A2780. As to the kind of experiment: Cytotoxicity against A2780 cell line. Particulars: Homo sapiens. The assay is classed as cell-based.
In the next assay the test system is PC-3. The assay can be described thus: Cytotoxicity against PC3 cell line by MTT assay. The assay is classed as cell-based. Particulars: Homo sapiens.
In a further assay the target is Tubulin (Homo sapiens) (UniProt P68371+Q9H4B7+P0DPH7+P68366+Q13509+Q71U36+P04350+Q3ZCM7+P07437+P68363+Q9BQE3+Q6PEY2+Q13885+Q9BVA1+Q9BUF5). The assay can be described thus: Induction of GTP-tubulin polymerization. The assay is classed as protein-complex assay. The method in brief: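 ED50 for induction of tubulin assembly, read by light scattering at 350 nm or by fluorescence in a 96-well format. GTP-tubulin was used unless otherwise stated. Some samples were run with GDP-tubulin and normalized to the GTP-tubulin scale. Some values are single determinations.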

Broadly, the IC50 is the concentration that gives 50% inhibition. Low values mean higher potency, high ones lower potency. Take `C=CCOc1cccc([C@H](NC(=O)c2ccccc2)[C@@H](O)C(=O)O[C@H]2C[C@@]3(O)[C@@H](OC(=O)c4ccccc4)[C@@H]4[C@]5(OC(=O)C=C)CO[C@@H]5C[C@H](O)[C@@]4(C)C(=O)[C@H](OC(C)=O)C(=C2C)C3(C)C)c1`: the IC50 with A2780 was 1900 nM; with PC-3, 550 nM. At Tubulin (Homo sapiens), this compound yielded an ED50 of 1000 nM.

Turning to `CC(=O)O[C@H]1C(=O)[C@@]2(C)[C@@H]3[C@H](OC(=O)c4ccccc4)[C@]4(O)C[C@H](OC(=O)[C@H](O)[C@@H](NC(=O)c5ccccc5)c5ccccc5OCCCCC(=O)O[C@]35CO[C@@H]5C[C@@H]2O)C(C)=C1C4(C)C`, the IC50 was found to be 28 nM in the assay with A2780 and 13 nM in the assay with PC-3. The same compound gave an ED50 on Tubulin (Homo sapiens) of 230 nM.

In the case of `CC(=O)O[C@H]1C(=O)[C@@]2(C)[C@@H]3[C@H](OC(=O)c4ccccc4)[C@]4(O)C[C@H](OC(=O)[C@H](O)[C@@H](NC(=O)c5ccccc5)c5ccccc5/C=C/CC(=O)O[C@]35CO[C@@H]5C[C@@H]2O)C(C)=C1C4(C)C`, the IC50 was determined as 0.5 nM in the assay with A2780 and 3.1 nM in the assay on PC-3. Besides, the ED50 at Tubulin (Homo sapiens) came out at 330 nM.

`CC(=O)O[C@H]1C(=O)[C@@]2(C)[C@@H]3[C@H](OC(=O)c4ccccc4)[C@]4(O)C[C@H](OC(=O)[C@H](O)[C@@H](NC(=O)c5ccccc5)c5ccccc5OCCCCCCC(=O)O[C@]35CO[C@@H]5C[C@@H]2O)C(C)=C1C4(C)C`: the results for the IC50 in the assay with A2780 and in the assay on PC-3 were 2000 nM and 390 nM, respectively. The ED50 at Tubulin (Homo sapiens) came to 850 nM.

Turning to `C=CCOc1ccccc1[C@H](NC(=O)c1ccccc1)[C@@H](O)C(=O)O[C@H]1C[C@@]2(O)[C@@H](OC(=O)c3ccccc3)[C@@H]3[C@]4(OC(=O)C=C)CO[C@@H]4C[C@H](O)[C@@]3(C)C(=O)[C@H](OC(C)=O)C(=C1C)C2(C)C`, the IC50 in the assay with A2780 was 17800 nM; in the assay with PC-3 it was 2800 nM. This compound also showed an ED50 at Tubulin (Homo sapiens) of 1200 nM.

As for `C=CC(=O)O[C@@]12CO[C@@H]1C[C@H](O)[C@@]1(C)C(=O)[C@H](OC(C)=O)C3=C(C)[C@@H](OC(=O)[C@H](O)[C@@H](NC(=O)c4ccccc4)c4cccc(C=C)c4)C[C@@](O)([C@@H](OC(=O)c4ccccc4)[C@H]21)C3(C)C`, the IC50 with A2780 turned out to be 1700 nM; in the assay with PC-3, 320 nM. Besides, the ED50 at Tubulin (Homo sapiens) was 1000 nM.

Turning to `CC(=O)O[C@H]1C(=O)[C@@]2(C)[C@@H]3[C@H](OC(=O)c4ccccc4)[C@]4(O)C[C@H](OC(=O)[C@H](O)[C@@H](NC(=O)OC(C)(C)C)c5ccccc5/C=C/CC(=O)O[C@]35CO[C@@H]5C[C@@H]2O)C(C)=C1C4(C)C`, the IC50 turned out to be 1.4 nM in the assay with A2780 and 3.2 nM with PC-3. The ED50 on Tubulin (Homo sapiens) is 490 nM.

Turning to `CC(=O)O[C@H]1C(=O)[C@@]2(C)[C@@H]3[C@H](OC(=O)c4ccccc4)[C@]4(O)C[C@H](OC(=O)[C@H](O)[C@@H](NC(=O)OC(C)(C)C)c5ccccc5CCCC(=O)O[C@]35CO[C@@H]5C[C@@H]2O)C(C)=C1C4(C)C`, the IC50 was found to be 0.65 nM in the assay on A2780 and 1.5 nM in the assay with PC-3. This compound returned an ED50 at Tubulin (Homo sapiens) of 180 nM.

As for `COc1cccc(C(=O)O[C@H]2[C@@H]3[C@]45CO[C@@H]4C[C@H](O)[C@@]3(C)C(=O)[C@H](OC(C)=O)C3=C(C)[C@H](C[C@]2(O)C3(C)C)OC(=O)[C@H](O)[C@@H](NC(=O)c2ccccc2)c2ccccc2C/C=C/C(=O)O5)c1`, the IC50 amounted to 17.7 nM in the assay on A2780 and 8.2 nM in the assay on PC-3. This compound also showed an ED50 at Tubulin (Homo sapiens) of 220 nM.

In the case of `CC(=O)O[C@H]1C(=O)[C@@]2(C)[C@@H]3[C@H](OC(=O)c4ccccc4)[C@]4(O)C[C@H](OC(=O)[C@H](O)[C@@H](NC(=O)c5ccccc5)c5ccccc5OC/C=C/CCC(=O)O[C@]35CO[C@@H]5C[C@@H]2O)C(C)=C1C4(C)C`, the IC50 in the assay with A2780 came to 830 nM; in the assay with PC-3, 55 nM. The compound further had an ED50 at Tubulin (Homo sapiens) of 900 nM.

As for `C=CCCC(=O)O[C@@]12CO[C@@H]1C[C@H](O)[C@@]1(C)C(=O)[C@H](OC(C)=O)C3=C(C)[C@@H](OC(=O)[C@H](O)[C@@H](NC(=O)c4ccccc4)c4cccc(OCC=C)c4)C[C@@](O)([C@@H](OC(=O)c4ccccc4)[C@H]21)C3(C)C`, the values for the IC50 in the assay with A2780 and with PC-3 were 2520 nM and 2600 nM, respectively. At Tubulin (Homo sapiens), this compound returned an ED50 of 1800 nM.

Consider `C=CCCOc1ccccc1[C@H](NC(=O)c1ccccc1)[C@@H](O)C(=O)O[C@H]1C[C@@]2(O)[C@@H](OC(=O)c3ccccc3)[C@@H]3[C@]4(OC(=O)C=C)CO[C@@H]4C[C@H](O)[C@@]3(C)C(=O)[C@H](OC(C)=O)C(=C1C)C2(C)C`, for which the IC50 was 19800 nM in the assay with A2780 and over 13200 nM in the assay with PC-3. The same compound returned an ED50 at Tubulin (Homo sapiens) of 2700 nM.

As for `CC(=O)O[C@H]1C(=O)[C@@]2(C)[C@@H]3[C@H](OC(=O)c4ccccc4)[C@]4(O)C[C@H](OC(=O)[C@H](O)[C@@H](NC(=O)c5ccccc5)c5ccccc5OCCCCCC(=O)O[C@]35CO[C@@H]5C[C@@H]2O)C(C)=C1C4(C)C`, the IC50 was 980 nM in the assay on A2780 and 51 nM with PC-3. The ED50 on Tubulin (Homo sapiens) is 760 nM.

For `COc1cccc(C(=O)O[C@H]2[C@@H]3[C@]45CO[C@@H]4C[C@H](O)[C@@]3(C)C(=O)[C@H](OC(C)=O)C3=C(C)[C@H](C[C@]2(O)C3(C)C)OC(=O)[C@H](O)[C@@H](NC(=O)c2ccccc2)c2ccccc2CCCC(=O)O5)c1`, in the assay on A2780, half-maximal inhibition (IC50) was put at 23.1 nM.

Turning to `C=CCCCC(=O)O[C@@]12CO[C@@H]1C[C@H](O)[C@@]1(C)C(=O)[C@H](OC(C)=O)C3=C(C)[C@@H](OC(=O)[C@H](O)[C@@H](NC(=O)c4ccccc4)c4cccc(OCC=C)c4)C[C@@](O)([C@@H](OC(=O)c4ccccc4)[C@H]21)C3(C)C`, the IC50 in the assay on A2780 was 7400 nM; with PC-3, 4600 nM. The compound also had an ED50 at Tubulin (Homo sapiens) of 2200 nM.

With `CC(=O)O[C@H]1C(=O)[C@@]2(C)[C@@H]3[C@H](OC(=O)c4ccccc4)[C@]4(O)C[C@H](OC(=O)[C@H](O)[C@@H](NC(=O)c5ccccc5)c5ccccc5OC/C=C/CCCC(=O)O[C@]35CO[C@@H]5C[C@@H]2O)C(C)=C1C4(C)C`, the IC50 was 440 nM with A2780 and 90 nM with PC-3. The compound also registered an ED50 on Tubulin (Homo sapiens) of 530 nM.

For the compound `COc1cccc(C(=O)O[C@H]2[C@@H]3[C@]45CO[C@@H]4C[C@H](O)[C@@]3(C)C(=O)[C@H](OC(C)=O)C3=C(C)[C@H](C[C@]2(O)C3(C)C)OC(=O)[C@H](O)[C@@H](NC(=O)OC(C)(C)C)c2ccccc2CCCC(=O)O5)c1`, the values for the IC50 with A2780 and in the assay with PC-3 were 0.49 nM and 1.3 nM, respectively. Further, the ED50 on Tubulin (Homo sapiens) worked out at 220 nM.

On to `C=CC(=O)O[C@@]12CO[C@@H]1C[C@H](O)[C@@]1(C)C(=O)[C@H](OC(C)=O)C3=C(C)[C@@H](OC(=O)[C@H](O)[C@@H](NC(=O)c4ccccc4)c4ccccc4C=C)C[C@@](O)([C@@H](OC(=O)c4ccccc4)[C@H]21)C3(C)C`, for which the IC50 with A2780 came to 1600 nM; with PC-3 it was 275 nM. Besides, the ED50 at Tubulin (Homo sapiens) stood at 1400 nM.

For `COc1cccc(C(=O)O[C@H]2[C@@H]3[C@]45CO[C@@H]4C[C@H](O)[C@@]3(C)C(=O)[C@H](OC(C)=O)C3=C(C)[C@H](C[C@]2(O)C3(C)C)OC(=O)[C@H](O)[C@@H](NC(=O)c2ccccc2)c2ccccc2/C=C/CC(=O)O5)c1`, the figures for the IC50 in the assay on A2780 and with PC-3 were 23.7 nM and 6 nM, respectively. On Tubulin (Homo sapiens), this compound gave an ED50 of 570 nM.

On to `CC(=O)O[C@H]1C(=O)[C@@]2(C)[C@@H]3[C@H](OC(=O)c4ccccc4)[C@]4(O)C[C@H](OC(=O)[C@H](O)[C@@H](NC(=O)c5ccccc5)c5cccc(c5)OCCCC(=O)O[C@]35CO[C@@H]5C[C@@H]2O)C(C)=C1C4(C)C`, for which the IC50 worked out at 700 nM in the assay on A2780 and 53 nM in the assay with PC-3. Moreover, the ED50 at Tubulin (Homo sapiens) is 1400 nM.

As for `COc1cccc(C(=O)O[C@H]2[C@@H]3[C@]45CO[C@@H]4C[C@H](O)[C@@]3(C)C(=O)[C@H](OC(C)=O)C3=C(C)[C@H](C[C@]2(O)C3(C)C)OC(=O)[C@H](O)[C@@H](NC(=O)OC(C)(C)C)c2ccccc2/C=C/CC(=O)O5)c1`, the IC50 in the assay on A2780 was over 6 nM; in the assay on PC-3, 11 nM. This compound returned an ED50 at Tubulin (Homo sapiens) of 350 nM.

Regarding `CC(=O)O[C@H]1C(=O)[C@@]2(C)[C@@H]3[C@H](OC(=O)c4ccccc4)[C@]4(O)C[C@H](OC(=O)[C@H](O)[C@@H](NC(=O)c5ccccc5)c5cccc(c5)OCCCCCC(=O)O[C@]35CO[C@@H]5C[C@@H]2O)C(C)=C1C4(C)C`, the IC50 in the assay on A2780 stood at 3600 nM; with PC-3, 1000 nM. For the same compound, on Tubulin (Homo sapiens), the ED50 worked out at 3400 nM.

Turning to `C=CCc1ccccc1[C@H](NC(=O)c1ccccc1)[C@@H](O)C(=O)O[C@H]1C[C@@]2(O)[C@@H](OC(=O)c3ccccc3)[C@@H]3[C@]4(OC(=O)C=C)CO[C@@H]4C[C@H](O)[C@@]3(C)C(=O)[C@H](OC(C)=O)C(=C1C)C2(C)C`, the IC50 was found to be 1300 nM with A2780 and 550 nM in the assay with PC-3. This compound also registered an ED50 at Tubulin (Homo sapiens) of 1400 nM.

As to `CC(=O)O[C@H]1C(=O)[C@@]2(C)[C@@H]3[C@H](OC(=O)c4ccccc4)[C@]4(O)C[C@H](OC(=O)[C@H](O)[C@@H](NC(=O)c5ccccc5)c5cccc(c5)OC/C=C\C(=O)O[C@]35CO[C@@H]5C[C@@H]2O)C(C)=C1C4(C)C`, the values for the IC50 with A2780 and in the assay with PC-3 were 6300 nM and 580 nM, respectively. The same compound showed an ED50 at Tubulin (Homo sapiens) of 4600 nM.

As to `CC(=O)O[C@H]1C(=O)[C@@]2(C)[C@@H]3[C@H](OC(=O)c4ccccc4)[C@]4(O)C[C@H](OC(=O)[C@H](O)[C@@H](NC(=O)c5ccccc5)c5cccc(c5)CCCCC(=O)O[C@]35CO[C@@H]5C[C@@H]2O)C(C)=C1C4(C)C`, the results for the IC50 in the assay on A2780 and in the assay with PC-3 were 8800 nM and 570 nM, respectively. At Tubulin (Homo sapiens), the ED50 amounted to 1400 nM.

For the compound `CC(=O)O[C@H]1C(=O)[C@@]2(C)[C@@H]3[C@H](OC(=O)c4ccccc4)[C@]4(O)C[C@H](OC(=O)[C@H](O)[C@@H](NC(=O)c5ccccc5)c5ccccc5OC/C=C/CCCCC(=O)O[C@]35CO[C@@H]5C[C@@H]2O)C(C)=C1C4(C)C`, the IC50 in the assay with A2780 came to 1840 nM; in the assay on PC-3 it was 500 nM. On Tubulin (Homo sapiens), this compound returned an ED50 of 930 nM.
